Laboratory results taken from ChEMBL document CHEMBL2417418, “Synthesis and evaluation of novel 3-(3,5-dimethylbenzyl)uracil analogs as potential anti-HIV-1 agents” (Bioorg Med Chem, 2013).

Legend:
[1] = Selectivity index, ratio of CC50 for human MT4 cells to EC50 for HIV1 3B; assay type: toxicity, cell-based; conditions: read-out: Ratio CC50/EC50
Summary of the method: (§1)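 SI computed as CC50/EC50. Both values come from parallel MTT readings after 4 days at 37 °C. CC50 is from mock-infected MT-4 cells; EC50 is from MT-4 cells infected with HIV-1 IIIB at MOI 0.1, as 50% protection from cytopathogenicity.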

[2] = Cytotoxicity against human MT4 cells after 4 days by MTT assay; assay type: cell-based
Summary of the method: (§2)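 Mock-infected MT-4 cells (1 ×10^5 cells/mL, RPMI 1640 + 10% heat-inactivated FBS) cultured with various compound concentrations in parallel with the antiviral assay, 4 days at 37 °C, 5% CO2. Viability read by MTT. CC50 is the concentration cutting uninfected-cell viability by 50%.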

[3] = tested on: Human immunodeficiency virus 1; experiment: Antiviral activity against HIV1 3B infected in human MT4 cells assessed as protection against viral-induced cytopathogenicity after 4 days by MTT assay; assay type: functional, organism-based; conditions: Human immunodeficiency virus 1, 3B, MT4, 96 h
[4] = Selectivity index, ratio of CC50 for human MT4 cells to EC50 for HIV1; assay type: toxicity, cell-based; conditions: read-out: Ratio CC50/EC50; summary of the method: as §1
[5] = Cytotoxicity against human MT4 cells; assay type: cell-based; summary of the method: as §2
[6] = tested on: Human immunodeficiency virus 1; experiment: Antiviral activity against HIV1 infected in human MT4 cells; assay type: functional, organism-based; conditions: Human immunodeficiency virus 1, MT4

Compound | selectivity ratio [1] | CC50 at 96 h [2] [µM] | EC50 [3] [µM] | selectivity ratio [4] | CC50 [5] [µM] | EC50 [6] [µM]
Cc1cc(C)cc(Cn2c(=O)cc(N)n(Cc3ccccn3)c2=O)c1 | > 443 | > 100 | 0.23 |  |  | 
Cc1cc(C)cc(Cn2c(=O)cc(N)n(Cc3ccncc3)c2=O)c1 | > 2860 | > 100 | 0.03 |  |  | 
Cc1cc(C)cc(Cn2c(=O)cc(N=[N+]=[N-])n(Cc3ccccc3)c2=O)c1 |  |  |  | 685 | 45.9 | 0.067
Cc1cc(C)cc(Cn2c(=O)cc(N)n(Cc3ccccc3)c2=O)c1 |  |  |  | 661 | 45.6 | 0.069
CC(=O)Nc1cc(=O)n(Cc2cc(C)cc(C)c2)c(=O)n1Cc1ccccc1 |  | > 100 | > 100 |  |  | 
CNc1cc(=O)n(Cc2cc(C)cc(C)c2)c(=O)n1Cc1ccccc1 | 9 | 65 | 7 |  |  | 
Cc1cc(C)cc(Cn2c(=O)cc(N(C)C)n(Cc3ccccc3)c2=O)c1 |  | 48 | > 48 |  |  | 
Cc1cc(C)cc(Cn2c(=O)cc(N3CCCC3)n(Cc3ccccc3)c2=O)c1 |  | 31 | > 31 |  |  | 
Cc1cc(C)cc(Cn2c(=O)cc(N3CCCCC3)n(Cc3ccccc3)c2=O)c1 |  | 47 | > 47 |  |  | 
Cc1cc(C)cc(Cn2c(=O)cc(N3CCNCC3)n(Cc3ccccc3)c2=O)c1 |  | 16 | > 16 |  |  | 
Cc1cc(C)cc(Cn2c(=O)cc(N3CCOCC3)n(Cc3ccccc3)c2=O)c1 |  | > 100 | > 100 |  |  | 
Cc1cc(C)cc(Cn2c(=O)cc(NC3CC3)n(Cc3ccccc3)c2=O)c1 |  | > 100 | > 100 |  |  | 
Cc1cc(C)cc(Cn2c(=O)cc(NC3CCCCC3)n(Cc3ccccc3)c2=O)c1 |  | 74 | > 74 |  |  | 
Cc1cc(C)cc(Cn2c(=O)cc(NCc3ccccc3)n(Cc3ccccc3)c2=O)c1 |  | > 100 | > 100 |  |  | 
Cc1cc(C)cc(Cn2c(=O)cc(N=[N+]=[N-])n(CC#N)c2=O)c1 |  | 60 | 3.5 |  |  | 
Cc1cc(C)cc(Cn2c(=O)cc(N=[N+]=[N-])n(Cc3ccccn3)c2=O)c1 | > 457 | > 100 | 0.22 |  |  | 
Cc1cc(C)cc(Cn2c(=O)cc(N=[N+]=[N-])n(Cc3ccncc3)c2=O)c1 | 1160 | 59 | 0.05 |  |  | 
Cc1cc(C)cc(Cn2c(=O)cc(N)n(CC#N)c2=O)c1 |  | > 100 | > 100 |  |  | 
Cc1ccnc2c1NC(=O)c1cccnc1N2C1CC1 [NEVIRAPINE] |  |  |  | > 1640 |  | 
Cc1cn([C@H]2C[C@H](N=[N+]=[N-])[C@@H](CO)O2)c(=O)[nH]c1=O [ZIDOVUDINE] | > 2770 | > 100 | 0.04 |  |  | 
